Experimental data: ChEMBL document CHEMBL2093137, “WHO-TDR NTD Screening”
Values after ≈ are worked out from the molar mass of the structure shown.

Legend:
Leishmania infantum = experiment: WHO-TDR: Leishmaniasis; format: functional, organism-based, Mus musculus; conditions: Macrophage
In short: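 A diverse library of 10,000 compounds from Life Chemicals, filtered for drug-likeness and reactive groups, was screened against whole organisms. The targets were intracellular amastigotes of Leishmania infantum MHOM/MA(BE)/67 growing in murine peritoneal macrophages. Previously published standard procedures were followed, with a reference drug as positive control. Antiparasitic potency is given as IC50.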

[1] = WHO-TDR: Cytotoxicity; format: toxicity, cell-based; conditions: human, MRC5 cells
Trypanosoma cruzi = experiment: WHO-TDR: Chagas disease; format: functional, organism-based, Homo sapiens; conditions: MRC5
In short: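 Following previously published standard procedures, with a reference drug as positive control, a whole-organism assay was run on Trypanosoma cruzi Tulahuen CL2 beta-galactosidase strain amastigotes inside MRC-5SV2 human lung fibroblast host cells. The 10,000 compounds tested formed a diverse Life Chemicals library filtered for drug-likeness and reactive groups. Results are expressed as IC50 for antiparasitic potency.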

Brugia malayi = experiment: WHO-TDR: Lymphatic Filariasis; format: functional; design: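 tested at 10 µM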
In short: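 Following previously published standard procedures, compounds were tested on whole Brugia malayi microfilariae, with reference drugs as positive controls. They came from a diverse Life Chemicals collection of 10,000 compounds filtered for drug-likeness and reactive groups. Results appear as percent inhibition and as IC50.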

Plasmodium falciparum K1 = experiment: WHO-TDR: Malaria; format: functional, organism-based, Homo sapiens; conditions: Erythrocyte
In short: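 A diverse library of 10,000 compounds from Life Chemicals, filtered for drug-likeness and reactive groups, was screened against the intra-erythrocytic Plasmodium falciparum K1 strain in human red blood cells. Previously published standard procedures were followed, with a reference drug as positive control. Antiplasmodial potency is given as IC50.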

Onchocerca ochengi = experiment: WHO-TDR: Onchocerciasis; format: functional; design: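 at 12.5 µM on microfilariae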
In short: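 Following previously published standard procedures, with reference drugs as positive controls, a diverse Life Chemicals library was tested on whole Onchocerca ochengi or Onchocerca lienalis microfilariae. The library held 10,000 compounds filtered for drug-likeness and reactive groups. Activity is recorded both as percent inhibition and as IC50.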

[2] = tested on: Trypanosoma brucei brucei; experiment: WHO-TDR: Human African Trypanosomiasis (HAT); format: functional, organism-based; conditions: Squib-427
In short: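 A diverse library of 10,000 compounds from Life Chemicals, filtered for drug-likeness and reactive groups, was screened against bloodstream forms of Trypanosoma brucei Squib 427 strain in a whole-organism assay. Previously published standard procedures were followed, with reference drugs serving as positive controls. Antiparasitic potency is given as IC50.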

SMILES | IC50 (Leishmania infantum) | IC50 [1] | IC50 (Trypanosoma cruzi) | % Inhibition (Brugia malayi) | IC50 (Plasmodium falciparum K1) | % Inhibition (Onchocerca ochengi) | IC50 [2]
Cc1cccc2sc(NC(=O)CCc3csc(NC(=O)c4ccco4)n3)nc12 | 0.843 µg/mL (≈ 2.04 µM) | > 12.4 µg/mL | > 12.4 µg/mL | 0% | > 12.4 µg/mL | 100% | > 12.4 µg/mL
O=C(Cc1csc(Nc2cccc(Cl)c2)n1)NCc1ccccn1 | 2.55 µg/mL (≈ 7.11 µM) | 1.76 µg/mL (≈ 4.91 µM) | 1.71 µg/mL (≈ 4.75 µM) | 0% | > 10.8 µg/mL | 100% | > 10.8 µg/mL
COc1ccc(C(=O)Nc2ccc(SCC(=O)N3CCCC3)nn2)c(OC)c1 | > 12.1 µg/mL | > 12.1 µg/mL | > 12.1 µg/mL | 0% | > 12.1 µg/mL | 100% | > 12.1 µg/mL
O=C(CCc1csc(NC(=O)c2ccco2)n1)Nc1ccc(Cl)cc1 | > 11.3 µg/mL | > 11.3 µg/mL | 3.67 µg/mL (≈ 9.77 µM) | 0% | > 11.3 µg/mL | 100% | > 11.3 µg/mL
O=C(Cc1csc(Nc2ccc(OC(F)(F)F)cc2)n1)NCC1CCCO1 (configuration not stated) | > 12 µg/mL | > 12 µg/mL | 5.45 µg/mL (≈ 13.6 µM) | 20% | > 12 µg/mL | 100% | > 12 µg/mL
Cc1nc2sc(C)c(C)n2c(=O)c1NC(=O)CC(c1ccccc1)c1ccccc1 | > 12.5 µg/mL | > 12.5 µg/mL | > 12.5 µg/mL | 0% | > 12.5 µg/mL | 100% | > 12.5 µg/mL
COc1ccc(C)cc1S(=O)(=O)N1CCN(c2ccc(Nc3cccnc3)nn2)CC1 | 4.28 µg/mL (≈ 9.71 µM) | 10.3 µg/mL (≈ 23.4 µM) | 3.89 µg/mL (≈ 8.83 µM) | 0% | > 13.2 µg/mL | 100% | > 13.2 µg/mL
COc1ccc(S(=O)(=O)Nc2cc(C)nn2C2CCS(=O)(=O)C2)cc1C (configuration not stated) | > 12 µg/mL | > 12 µg/mL | > 12 µg/mL | 0% | > 12 µg/mL | 100% | > 12 µg/mL
CC(C)c1ccc(Nc2ncnc3[nH]ncc23)cc1 | 5.18 µg/mL (≈ 20.4 µM) | > 7.6 µg/mL | 4.44 µg/mL (≈ 17.5 µM) | 0% | > 7.6 µg/mL | 100% | > 7.6 µg/mL
CCOc1ncccc1C(=O)Nc1c(C)nc2sc(C)c(C)n2c1=O | 0.348 µg/mL (≈ 0.971 µM) | > 10.8 µg/mL | > 10.8 µg/mL | 0% | > 10.8 µg/mL | 0% | > 10.8 µg/mL
COc1ccc(CC(=O)Nc2ccc(SC)nn2)cc1 | > 8.68 µg/mL | > 8.68 µg/mL | > 8.68 µg/mL | 0% | > 8.68 µg/mL | 100% | > 8.68 µg/mL
c1ccc2c(c1)CCN(c1ncnc3[nH]ncc13)C2 | > 7.54 µg/mL | > 7.54 µg/mL | > 7.54 µg/mL | 0% | > 7.54 µg/mL | 100% | > 7.54 µg/mL
COc1ccc(NC(=O)Nc2cccc(-c3csc4nc(C)cc(=O)n34)c2)cc1 | 0.395 µg/mL (≈ 0.972 µM) | > 12.2 µg/mL | > 12.2 µg/mL | 0% | > 12.2 µg/mL | 0% | 4.04 µg/mL (≈ 9.95 µM)
Cc1cc(=O)[nH]c(-n2nc(C)c(CCC(=O)Nc3cc(C)on3)c2C)n1 | > 10.7 µg/mL | > 10.7 µg/mL | > 10.7 µg/mL | 20% | > 10.7 µg/mL | 100% | > 10.7 µg/mL
COc1ccc(-c2cn3c(C(=O)Nc4ccc(F)cc4F)csc3n2)cc1 | > 11.6 µg/mL | > 11.6 µg/mL | > 11.6 µg/mL | 0% | > 11.6 µg/mL | 100% | > 11.6 µg/mL
COc1ccc(OC)c(Nc2nc(CC(=O)NCc3ccccc3Cl)cs2)c1 | 8.54 µg/mL (≈ 20.4 µM) | 2.13 µg/mL (≈ 5.1 µM) | 3.77 µg/mL (≈ 9.02 µM) | 20% | > 12.5 µg/mL | 100% | > 12.5 µg/mL
COc1cc(N2CCN(C(=O)Nc3cccc(Cl)c3)CC2)nc(OC)n1 | > 11.3 µg/mL | > 11.3 µg/mL | > 11.3 µg/mL | 0% | > 11.3 µg/mL | 100% | > 11.3 µg/mL
CC(C)(C)c1ccc(C(=O)N2CCN(c3ccc(Nc4ccncc4)nn3)CC2)cc1 | 4.04 µg/mL (≈ 9.71 µM) | 3.49 µg/mL (≈ 8.39 µM) | 4.1 µg/mL (≈ 9.85 µM) | 0% | 3.68 µg/mL (≈ 8.84 µM) | 100% | 4 µg/mL (≈ 9.6 µM)
COc1ccc(-c2cn3c(C(=O)Nc4ccc(OC(F)(F)F)cc4)csc3n2)cc1 | 4.21 µg/mL (≈ 9.71 µM) | 1.79 µg/mL (≈ 4.14 µM) | 3.69 µg/mL (≈ 8.5 µM) | 0% | 4.41 µg/mL (≈ 10.2 µM) | 100% | 4.11 µg/mL (≈ 9.49 µM)
Cc1cc(=O)n2c(-c3cccc(NC(=O)Nc4ccc(F)cc4)c3)csc2n1 | 0.383 µg/mL (≈ 0.971 µM) | > 11.8 µg/mL | > 11.8 µg/mL | 0% | > 11.8 µg/mL | 0% | > 11.8 µg/mL
Cc1cc(-c2nnc(SCC(=O)Nc3cccc(C(F)(F)F)c3)o2)c(C)o1 | > 11.9 µg/mL | > 11.9 µg/mL | > 11.9 µg/mL | 0% | > 11.9 µg/mL | 100% | 4.69 µg/mL (≈ 11.8 µM)
CN(C)c1ccc(NC(=O)Cc2csc(SCc3ccncc3)n2)cc1 | 3.65 µg/mL (≈ 9.49 µM) | > 11.5 µg/mL | 3.47 µg/mL (≈ 9.03 µM) | 0% | > 11.5 µg/mL | 100% | > 11.5 µg/mL
COc1ccc(-c2cn3c(C(=O)Nc4cc(C)ccc4C)csc3n2)cc1 | 5.86 µg/mL (≈ 15.5 µM) | > 11.3 µg/mL | > 11.3 µg/mL | 0% | > 11.3 µg/mL | 100% | 3.11 µg/mL (≈ 8.23 µM)
CCCCOc1ccc(C(=O)N2CCN(c3ccc(Nc4cccnc4)nn3)CC2)cc1 | 0.42 µg/mL (≈ 0.971 µM) | > 13 µg/mL | 3.45 µg/mL (≈ 7.98 µM) | 0% | 1.69 µg/mL (≈ 3.91 µM) | 100% | 11.9 µg/mL (≈ 27.5 µM)
CCOC(=O)N1CCN(C(=O)Nc2nc(CC(=O)Nc3ccc(F)c(F)c3)cs2)CC1 | > 13.6 µg/mL | > 13.6 µg/mL | > 13.6 µg/mL | 20% | > 13.6 µg/mL | 100% | > 13.6 µg/mL
Cc1cc(=O)[nH]c(-n2nc(-c3cccs3)cc2NC(=O)C2(c3ccc(Cl)cc3)CCCC2)n1 | 0.517 µg/mL (≈ 1.08 µM) | 0.682 µg/mL (≈ 1.42 µM) | 0.466 µg/mL (≈ 0.971 µM) | 0% | 4.97 µg/mL (≈ 10.4 µM) | 75% | 0.412 µg/mL (≈ 0.858 µM)
